Only some compounds are listed: those with a hit (about 4.6% of all), similar ones and a draw of the others.
GPR7 antag – blocks human GPR7 receptor signaling; AID 1861; inhibition, % at 4.4 µM; P48145; 290,000 compounds, 1.1% hits; GPR7-expressing cells, fluorescence antagonist assay; in the data active = inhibition above about 16%, passing the limit was not always enough;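 also: cells stimulated with the agonist NPW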
Target sequence (P48145 whole entry, looked up): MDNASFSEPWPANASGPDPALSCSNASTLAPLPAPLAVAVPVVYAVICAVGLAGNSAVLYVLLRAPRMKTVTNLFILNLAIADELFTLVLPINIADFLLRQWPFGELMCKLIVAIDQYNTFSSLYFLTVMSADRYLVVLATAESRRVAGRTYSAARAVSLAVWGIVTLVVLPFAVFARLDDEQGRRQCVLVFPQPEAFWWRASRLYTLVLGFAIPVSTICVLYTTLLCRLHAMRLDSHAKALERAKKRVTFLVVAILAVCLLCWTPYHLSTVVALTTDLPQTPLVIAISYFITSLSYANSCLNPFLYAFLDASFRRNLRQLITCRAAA
CHO parental Ca – counter-screen: ATP calcium response change in parental CHO cells; parental CHO-K1, ATP-induced calcium, Fluo-8 fluorescence; inhibition, % at 5.6 µM; 330,000 compounds, 0.63% hits; AID 463079;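 active = inhibition above that plate's mean sample inhibition plus 3 SD, cut at about 26% in these data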
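Test system: parental CHO cells; detection: calcium-sensitive Fluo-8 fluorescence; evaluation: percent inhibition of calcium signal; also added: ATP as calcium-mobilizing challenge; repeats: one well per compound; control set: ATP-challenged DMSO wells low, unchallenged DMSO wells high; compound: single nominal dose of 5.6 µM per compound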
OX1R antag-1 – OX1R (human) antagonism. OX1R-expressing cells, FRET antagonist read-out. inhibition, % at 6.6 µM. 330,000 compounds, 1.8% hits. AID 485270; in the data active = inhibition mostly above about 38%, no sharp cut-off; inactive = mostly below about 40%
OX1R antag-2 – blocks the human orexin 1 receptor; O43613; CHO/OX1R cells, Fluo-8 calcium fluorescence, orexin A; inhibition, % at 5 µM; 330,000 compounds, 0.43% hits; AID 434989;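 active = inhibition above its plate's threshold, mean inhibition of all tested compounds on the plate plus 3 SD, cut at about 37% in these data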
TAAR1 antag – antagonists of human TAAR1; Q96RJ0; CHO RD-HGA16 TAAR1, Fluo-8 calcium fluorescence, antagonist; inhibition, % at 3 µM; 360,000 compounds, 1.5% hits;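 active = inhibition above a per-plate cutoff, the mean inhibition of test compounds on that plate plus 3 SD, cut at about 49% in these data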
Target sequence (Q96RJ0 whole entry, looked up): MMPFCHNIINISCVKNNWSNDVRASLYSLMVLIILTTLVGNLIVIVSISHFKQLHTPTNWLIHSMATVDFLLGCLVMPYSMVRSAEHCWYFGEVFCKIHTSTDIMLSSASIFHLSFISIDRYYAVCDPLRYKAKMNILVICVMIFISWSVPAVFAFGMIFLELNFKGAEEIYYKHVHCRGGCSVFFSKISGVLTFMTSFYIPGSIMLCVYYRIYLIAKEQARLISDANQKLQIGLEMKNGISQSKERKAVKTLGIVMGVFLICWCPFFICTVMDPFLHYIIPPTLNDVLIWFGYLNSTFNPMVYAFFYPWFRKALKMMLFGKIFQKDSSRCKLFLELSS
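test system = CHO RD-HGA16 cells bearing hTAAR1 | replication = singlicate | controls = DMSO-only wells and EC80 β-PEA-stimulated wells | reagent = EC80 β-phenethylamine stimulus | read-out basis = percent inhibition of PEA-evoked calcium signal, max/basal emission ratio | schedule = seeding 17-24 h prior, 75-min 37 °C, 30-min RT dye loading | signal = kinetic Fluo-8 calcium fluorescence measurement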
TAAR1 ag – human TAAR1 agonism; Q96RJ0; CHO RD-HGA16 TAAR1, Fluo-8 calcium fluorescence; vehicle wells 0%, saturating PEA agonist 100%; activation, % at 3 µM; 360,000 compounds, 0.99% hits; AID 624467;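 active = activation above the mean activation of all test compounds in the run plus 3 SD, cut at about 38% in these data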
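Test system: RD-HGA16 (CHO) cells co-expressing Gα16 and hTAAR1 / Benchmarks: DMSO vehicle as 0%, PEA at EC100 as 100% / Repeats: no replicates (n 1) / Measure: % activation from peak over basal fluorescence ratio, DMSO-to-PEA scaled / Timing: 17-24 h plating, Fluo-8 75 min 37 °C, 30 min RT / Technique: kinetic Fluo-8 calcium fluorescence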
A number is an active result; – = inactive; · = no result given.

SMILES	GPR7 antag	CHO parental Ca	OX1R antag-1	OX1R antag-2	TAAR1 antag	TAAR1 ag
NC(=O)c1ccc2c(c1)S(=O)(=O)c1ccccc1C2=O	–	–	65	–	–	–
COC(=O)Cn1c(=O)c2c(nc3n2CCCN3CCc2ccc(OC)c(OC)c2)n(C)c1=O	–	–	–	–	–	–
COC(=O)[C@]12C[C@H](CC(=O)N3CCOCC3)C(=O)N(Cc3ccc4c(c3)OCO4)C1=C[C@H](COCc1ccccc1)O[C@@H]2C	·	·	·	·	–	–
CCCC(=O)Nc1sc(C)c(C)c1C(=O)Nc1cccc(C)c1	–	–	–	–	–	–
O=C(Nc1ccc(-c2nc3ccc(NC(=O)c4cccs4)cc3[nH]2)cc1)c1cccs1	–	–	–	–	61	–
NS(=O)(=O)c1ccc(NC(=O)COc2ccc(C(=O)c3ccc(F)cc3)cc2)cc1	–	33.8	–	–	–	–
CCC(=O)N1CCCC(C(=O)NCc2ccc(C(C)C)cc2)CC1 (stereo not given)	·	·	·	·	–	–
COc1ccc(S(=O)(=O)N(C)[C@H]2C[C@H]3c4cc(-c5ccccc5)ccc4CCN3C(=O)[C@H]2[C@H](C)O)cc1	·	·	·	·	56	–
CC(=O)c1ccc(N2CCC(c3cc(-c4ccc(Cl)cc4)n[nH]3)CC2)c([N+](=O)[O-])c1	–	43.2	–	–	·	·
Cc1ccc2c(c1)N(CCC(=O)NCC1COc3ccccc3O1)C(=O)CO2 (stereo not given)	–	–	–	–	–	–
CN1/C(=C\C(=S)NC(=O)c2cccc(Br)c2)C(C)(C)c2ccccc21	–	–	–	–	–	–
O=C(COC(=O)c1n[nH]c2ccccc12)NC(=O)NC1CCCCC1	–	–	–	–	–	43.6
Cc1cccc(C(=O)Nc2ccccc2SCC2CSc3nc4ccccc4c(=O)n32)c1 (stereo not given)	–	–	–	–	–	–
O=C(COc1ccc(-n2cnnn2)cc1)Nc1ccc(F)c(F)c1F	·	30.0	–	–	–	–
COCc1c(C(=O)NCC2COc3ccccc3O2)oc2ccccc12 (stereo not given)	·	–	68.1	–	–	–
COCc1cc(C)nc(SCc2ccccc2Cl)c1C#N	–	–	–	–	–	–
COc1ccccc1N(C)S(=O)(=O)c1ccc(C(=O)N(C)Cc2cccc(OC)c2OC)cc1	·	·	·	·	–	–
COc1cc2ccccc2cc1C(=O)Nc1cc(C)ccn1	–	–	53.1	–	–	–
C=CCn1c(SCC(=O)c2cc(C)n(C(C)COC)c2C)nc2sc(C)c(C)c2c1=O (stereo not given)	–	35.9	–	–	–	–
O=S(=O)(c1cccc2nsnc12)N1CCNCC1	–	–	55	–	–	–
COc1cccc(-c2cc3nc(-c4ccccc4)cc(N4CCN(C(=O)c5ccoc5)CC4)n3n2)c1	·	·	·	·	–	–
COc1ccccc1NC(=O)/C=C/c1ccc2c(c1)OCO2	–	–	–	–	–	–
COC(=O)c1c(C)[nH]c(C)c1C(=O)c1ccccc1Cc1ccccc1	·	–	47	–	–	–
O=C(c1ccc(Cl)c(S(=O)(=O)N2CCCCCC2)c1)N1CCN(c2ccccn2)CC1	20.9	–	–	–	–	–
O=C(CCCN1C(=O)S/C(=C\c2ccccc2)C1=O)NNC(=O)c1ccccc1O	–	–	56	–	–	–
SMILES	GPR7 antag	CHO parental Ca	OX1R antag-1	OX1R antag-2	TAAR1 antag	TAAR1 ag
CC(=O)c1ccc(OC2(C)CCN(Cc3ccc4ccccc4c3)C2)cc1 (stereo not given)	·	·	·	·	–	–
O=C(CCCN1C(=O)c2ccccc2C1=O)NCCN1C(=O)S/C(=C\c2cccs2)C1=O	–	–	66	–	–	–
CCN(CC)c1ccc2c(Cl)c(Br)c(=O)oc2c1	41.0	80.8	–	89.9	·	·
O=C(NCCc1ccccc1)c1ccc(Cl)cc1[N+](=O)[O-]	–	·	·	·	–	–
N#Cc1nccnc1S(=O)(=O)c1cccs1	18	44	109	–	–	–
O=C1[C@@H](Oc2ccccc2)[C@@H](c2cnc3ccccc3c2)N1c1ccccc1	·	–	41	–	–	–
O=c1c2ccccc2sn1-c1ccc(S(=O)(=O)N2CCCC2)cc1	–	–	–	–	–	–
CCN(CC)C(=O)c1cccc2nc3ccccc3nc12	–	–	72.1	–	–	–
CCCCOc1ccc(S(=O)(=O)N2CCCCC2)cc1	–	41.7	–	–	–	–
CC(C)N(CCCNC(=O)C1CCN(S(=O)(=O)N2CCOCC2)CC1)Cc1ccccc1	–	–	–	–	–	–
Cc1cc(SCC(=O)c2ccc(O)c(O)c2)nc2ccccc12	–	–	–	–	–	–
CCc1ccc2[nH]c(=O)c(CN(Cc3ccccc3OC)Cc3nnnn3Cc3ccco3)cc2c1	–	–	–	–	–	–
C[n+]1c2n(c3ccccc31)N=C(c1cc(C(C)(C)C)c(O)c(C(C)(C)C)c1)CS2	70	–	–	–	–	–
CC(=O)Nc1ccc(N=NC2C(=O)N(C(N)=S)N=C2C)cc1 (stereo not given)	–	–	33.5	–	–	–
O=C(NCCOCCNC(=O)OCc1ccccc1)OCc1ccccc1	–	–	–	–	–	–
COc1cccc(-n2cc(CN(C)Cc3nc(Cc4cccc(F)c4)no3)cn2)c1	–	–	–	–	–	–
O=C(O)c1ccc2c(c1)S(=O)(=O)c1cc(Cl)ccc1C2=O	·	–	32	–	–	–
O=C(NCCS(=O)(=O)N1CCN(c2ccccc2)CC1)c1cccs1	·	–	–	–	–	–
C[C@@H](C(=O)NCc1c(F)cccc1Cl)N1C(=O)N2CCc3c([nH]c4ccccc34)[C@@]2(C)C1=O	–	–	67.4	–	–	–
CN(C)Cc1c(C(=O)N/N=C/c2cccc(OCc3c(F)cccc3Cl)c2)nnn1-c1nonc1N	–	–	–	–	–	–
Cc1ccc(C)c(Sc2ccc(NC(=O)CCN3C(=O)NC4(CCCC4)C3=O)cc2)c1	·	63.3	–	60.2	–	–
Cc1ccccc1C(=O)c1cccn1CC(=O)NCCCN1CCCCC1	–	–	–	–	–	–
Cc1cccc(C)c1OCC(=O)NNC(=S)NC(=O)C1CC1	–	–	–	–	–	47.8
COc1ccc(CNC(=O)CN2C(=O)c3ccccc3C2=O)cc1	–	–	–	–	–	–
O=C(Cn1cnc2cc([N+](=O)[O-])ccc2c1=O)Nc1ccccc1-c1ccccc1	–	–	48.5	–	–	–
O=C(c1cc(-c2cccs2)nc2ccccc12)N1CCN(S(=O)(=O)c2ccccc2)CC1	–	–	–	–	–	–
Cc1nn(C)c(C)c1N1C(=O)c2cccc3c(Br)ccc(c23)C1=O	–	–	–	–	–	–
Cc1cc(C[n+]2ncsc2N)c2ncccc2c1	–	–	–	–	–	–

Screens: PubChem, The Scripps Research Institute Molecular Screening Center
